Source: ChEMBL document CHEMBL1129487, “In vivo biodistribution, pharmacokinetic parameters, and brain uptake of 5-halo-y-methoxy(or ethoxy)-5,6-dihydro-3'-azido-3'-deoxythymidine diastereomers as potential prodrugs of 3'-azido-3'-deoxythymidine” (J Med Chem, 1996)
Each block holds one molecule with its values, some of them ahead of it.

Key:
[1] = Partition coefficient for 1-octanol/water was evaluated; assay type: physicochemical
Mus musculus [2] = assay: Pharmacokinetic parameter AUC for the compound after intravenous administration into BALB/c Mice in plasma samples.; assay type: ADME, organism-based; set-up: concentration or dose not given beside the values; conditions: in vivo
How it was run: (§1)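 Tail-vein injection in Balb/c mice at 144 µmol/kg, dissolved in 10% DMSO/water. Three mice per time point were killed by CO2, and blood was taken by cardiac puncture. With FIAU as internal standard, supernatant was Sep-Pak extracted. AZT was quantified by C18 HPLC (water:methanol 7:3, 265 nm; detection limit about 0.5 µg/mL). AUC covers 0 to last sample; t1/2 is from a one-compartment model.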

[3] = Half-life for the compound after intravenous administration into BALB/c Mice in plasma samples.; assay type: ADME, organism-based; conditions: mouse; how it was run: as §1
Mus musculus [4] = species: Mus musculus; assay: Thymidine Influx Inhibition constant for the compound in fresh Murine Erythrocytes; assay type: functional
How it was run: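 Erythrocytes from B6D2F1 mice, 10% hematocrit in HEPES-buffered saline, were given [methyl-3H]-thymidine (0.1–1.0 mM, four levels) with or without test compound (0.1–2.5 mM, four levels). Zero-trans influx ran 3 s and was stopped with 10 µM NBMPR (final). Cells were perchloric acid extracted and counted, with the zero-time blank subtracted. Ki came from a Dixon plot (1/v vs i), in duplicate.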

Mus musculus [5] = species: Mus musculus; assay: Percentage of total protein recovered in S3 which is the soluble fraction in mouse brain after Jugular Vein Injection; conditions: in vivo, iv
Mus musculus [6] = species: Mus musculus; assay: Distribution of analyte (pmol/mg) in mouse brain regions after Jugular Vein Injection into hippocampus; assay type: ADME, organism-based; conditions: in vivo, iv
Mus musculus [7] = species: Mus musculus; assay: Quantity of anylate in P1 subregion in mouse brain that contains nuclei and cell debris, after Jugular Vein Injection; assay type: functional
How it was run: (§2)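 Brains were pooled from five mice, with cerebella removed, in 0.32 M sucrose. Homogenate was centrifuged at 0-4 °C: P1 at 1000g 10 min, P2 at 10000g 30 min, P3 at 100000g 1 h, S3 supernatant. Protein was by Lowry. Pellets were Protosol-solubilized at 55 °C, then counted by combustion/scintillation.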

Mus musculus [8] = species: Mus musculus; assay: Percentage of radioactivity in P2 subregion in mouse brain that contains myelin fragments, synaptosomes (pinched-nerve endings), and mitochondria after Jugular Vein Injection; assay type: ADME, organism-based; conditions: in vivo, iv; how it was run: as §2
Mus musculus [9] = species: Mus musculus; assay: Distribution of analyte (pmol/mg) in mouse brain regions after Jugular Vein Injection into cortex; assay type: ADME, organism-based; conditions: in vivo, iv
Mus musculus [10] = species: Mus musculus; assay: Percentage of total protein recovered in P1 subregion in mouse brain that contains nuclei and cell debris, after Jugular Vein Injection; assay type: ADME, organism-based; conditions: in vivo, iv; how it was run: as §2
Mus musculus [11] = species: Mus musculus; assay: Percentage of radioactivity in P3 subregion in mouse brain that contains microsomal fraction after Jugular Vein Injection; assay type: ADME, organism-based; conditions: in vivo, iv; how it was run: as §2
Mus musculus [12] = species: Mus musculus; assay: Distribution of analyte (pmol/mg) in mouse brain regions after Jugular Vein Injection into pons and medulla; assay type: ADME, organism-based; conditions: in vivo, iv
Mus musculus [13] = species: Mus musculus; assay: Percentage of total protein recovered in P3 subregion in mouse brain that contains microsomal fraction after Jugular Vein Injection; assay type: ADME, organism-based; conditions: iv; how it was run: as §2
Mus musculus [14] = species: Mus musculus; assay: Distribution of analyte (pmol/mg) in mouse brain regions after Jugular Vein Injection into cerebellum; assay type: ADME, organism-based; conditions: in vivo, iv
Mus musculus [15] = species: Mus musculus; assay: Percentage of total protein recovered in P2 subregion in mouse brain that contains myelin fragments, synaptosomes (pinched-nerve endings), and mitochondria after Jugular Vein Injection; assay type: ADME, organism-based; conditions: in vivo, iv; how it was run: as §2
Mus musculus [16] = species: Mus musculus; assay: Quantity of anylate in S3 which is the soluble fraction in mouse brain after Jugular Vein Injection; assay type: functional; how it was run: as §2
Mus musculus [17] = species: Mus musculus; assay: Quantity of anylate in P3 subregion in mouse brain that contains microsomal fraction after Jugular Vein Injection; assay type: functional, organism-based; how it was run: as §2
Mus musculus [18] = species: Mus musculus; assay: Distribution of analyte (pmol/mg) in mouse brain regions after Jugular Vein Injection into hypothalamus; assay type: ADME, organism-based; conditions: in vivo, iv
Mus musculus [19] = species: Mus musculus; assay: Percentage of radioactivity in P1 subregion in mouse brain that contains nuclei and cell debris, after Jugular Vein Injection; assay type: ADME, organism-based; conditions: in vivo, iv; how it was run: as §2
Mus musculus [20] = species: Mus musculus; assay: Quantity of anylate in P2 subregion in mouse brain that contains myelin fragments, synaptosomes (pinched-nerve endings), and mitochondria after Jugular Vein Injection; assay type: functional, organism-based; how it was run: as §2
Mus musculus [21] = species: Mus musculus; assay: Percentage of radioactivity in S3 which is the soluble fraction in mouse brain after Jugular Vein Injection; assay type: ADME, organism-based; conditions: in vivo, iv; how it was run: as §2
Mus musculus [22] = species: Mus musculus; assay: Distribution of analyte (pmol/mg) in mouse brain regions after Jugular Vein Injection into rest of the brain; assay type: ADME, organism-based; conditions: in vivo, iv
Mus musculus [23] = species: Mus musculus; assay: Distribution of analyte (pmol/mg) in mouse brain regions after Jugular Vein Injection into striatum; assay type: ADME, organism-based; conditions: in vivo, iv
[24] = Concentration in mouse blood 90 min post injection at a dose 240 mocromol/kg; assay type: ADME; conditions: whole blood
How it was run: (§3)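 Balb/c mice given 240 µmol/kg iv of the test diastereomer (10% DMSO/water vehicle, tail vein). Blood was drawn by cardiac puncture into heparinized syringe at 15, 20, 60 and 90 min. FIAU was added as internal standard, and the sample was extracted by Sep-Pak. AZT and parent were measured by C18 HPLC (water:methanol 7:3, UV 265 nm). Values are the average of two experiments.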

[25] = Concentration in mouse blood 20 min post injection at a dose 240 mocromol/kg; assay type: ADME, organism-based; conditions: whole blood; how it was run: as §3
[26] = Concentration in mouse blood 15 min post injection at a dose 240 mocromol/kg; assay type: ADME, organism-based; conditions: whole blood; how it was run: as §3
[27] = Concentration in mouse blood 60 min post injection at a dose 240 mocromol/kg; assay type: ADME, organism-based; conditions: whole blood; how it was run: as §3

Structure (SMILES): CO[C@H]1N(C2CC(N=[N+]=[N-])C(CO)O2)C(=O)NC(=O)[C@]1(C)Br (stereo not given in full)
Distribution (Mus musculus [5]): 24.9%
Partition coefficient [1]: 13.2
Distribution (Mus musculus [6]): 0.71 pmol/mg
AUC (Mus musculus [2]): 6740 ng·h/mL
Quantity (Mus musculus [7]): 2.08 pmol/mg
Distribution (Mus musculus [8]): 5.6%
Distribution (Mus musculus [9]): 0.71 pmol/mg
Distribution (Mus musculus [10]): 13.3%
half-life [3]: 41.8 min
Distribution (Mus musculus [11]): 1.4%
Distribution (Mus musculus [12]): 0.66 pmol/mg
Ki (Mus musculus [4]): 450 µM
Distribution (Mus musculus [13]): 8.7%
Distribution (Mus musculus [14]): 0.72 pmol/mg
Distribution (Mus musculus [15]): 53.1%
Quantity (Mus musculus [16]): 21.8 pmol/mg
Quantity (Mus musculus [17]): 0.98 pmol/mg
Distribution (Mus musculus [18]): 1.32 pmol/mg
Distribution (Mus musculus [19]): 4.6%
Quantity (Mus musculus [20]): 0.65 pmol/mg
Distribution (Mus musculus [21]): 88.4%
Distribution (Mus musculus [22]): 0.71 pmol/mg
Distribution (Mus musculus [23]): 0.88 pmol/mg

Structure (SMILES): CO[C@@H]1N(C2CC(N=[N+]=[N-])C(CO)O2)C(=O)NC(=O)[C@@]1(C)Br (stereo not given in full)
Partition coefficient [1]: 16.7
AUC (Mus musculus [2]): 13500 ng·h/mL
half-life [3]: 31.1 min
Ki (Mus musculus [4]): 500 µM

Structure (SMILES): CO[C@H]1N(C2CC(N=[N+]=[N-])C(CO)O2)C(=O)NC(=O)[C@@]1(C)Cl (stereo not given in full)
Partition coefficient [1]: 3.3
Ki (Mus musculus [4]): > 1500 µM

Structure (SMILES): Cc1cn([C@H]2C[C@H](N=[N+]=[N-])[C@@H](CO)O2)c(=O)[nH]c1=O [ZIDOVUDINE]
concentration at […] [24]: < 1000 ng/mL
Partition coefficient [1]: 1.3
AUC (Mus musculus [2]): 11800 ng·h/mL
concentration at 20 min [25]: 2500 ng/mL
half-life [3]: 23.5 min
Ki (Mus musculus [4]): 1330 µM
concentration at 0.25 h [26]: 2500 ng/mL

Structure (SMILES): CO[C@H]1N(C2CC(N=[N+]=[N-])C(CO)O2)C(=O)NC(=O)[C@]1(C)Cl (stereo not given in full)
concentration at […] [24]: 1100 ng/mL
Partition coefficient [1]: 7.6
concentration at 1 h [27]: 16300 ng/mL
concentration at 20 min [25]: 12500 ng/mL
Ki (Mus musculus [4]): 360 µM
concentration at 0.25 h [26]: 28800 ng/mL

Structure (SMILES): CCO[C@H]1N(C2CC(N=[N+]=[N-])C(CO)O2)C(=O)NC(=O)[C@]1(C)Br (stereo not given in full)
Distribution (Mus musculus [5]): 27.5%
Distribution (Mus musculus [6]): 1.1 pmol/mg
Quantity (Mus musculus [7]): 3.96 pmol/mg
Distribution (Mus musculus [8]): 7.7%
Distribution (Mus musculus [9]): 0.66 pmol/mg
Distribution (Mus musculus [10]): 11.9%
Distribution (Mus musculus [11]): 2.4%
Distribution (Mus musculus [12]): 0.62 pmol/mg
Distribution (Mus musculus [13]): 17.6%
Distribution (Mus musculus [14]): 0.66 pmol/mg
Distribution (Mus musculus [15]): 43%
Quantity (Mus musculus [16]): 27.8 pmol/mg
Quantity (Mus musculus [17]): 1.21 pmol/mg
Distribution (Mus musculus [18]): 1.1 pmol/mg
Distribution (Mus musculus [19]): 5.2%
Quantity (Mus musculus [20]): 1.62 pmol/mg
Distribution (Mus musculus [21]): 84.7%
Distribution (Mus musculus [22]): 0.83 pmol/mg
Distribution (Mus musculus [23]): 0.85 pmol/mg

Continued by falling Ki (Mus musculus [4]), values first:

Partition coefficient [1]: 10.6
AUC (Mus musculus [2]): 12500 ng·h/mL
half-life [3]: 33.6 min
Ki (Mus musculus [4]): 350 µM
Structure (SMILES): CO[C@H]1N(C2CC(N=[N+]=[N-])C(CO)O2)C(=O)NC(=O)[C@]1(C)I (stereo not given in full)

Partition coefficient [1]: 18.8
AUC (Mus musculus [2]): 9820 ng·h/mL
half-life [3]: 149 min
Ki (Mus musculus [4]): 200 µM
Structure (SMILES): CO[C@@H]1N(C2CC(N=[N+]=[N-])C(CO)O2)C(=O)NC(=O)[C@@]1(C)I (stereo not given in full)

Ki (Mus musculus [4]): 125 µM
Structure (SMILES): O=c1ccn([C@H]2C[C@H](O)[C@@H](CO)O2)c(=O)[nH]1 [DEOXYURIDINE]
